From ChEMBL document CHEMBL4196155 (J Med Chem, 2018)
Active and inactive are the calls of the source. No cut-off for these calls is given here.

Experiments:
[1] = biological target: T1, Melatonin receptor type 1A (Homo sapiens, UniProt P48039); assay: Intrinsic agonist activity at human MT1 receptor expressed in […] NIH/3T3 cell membranes assessed as induction of G protein activation incubated for 30 mins by [35S]GTPgammaS binding assay relative to melatonin; assay type: functional
In short: (§1)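 NIH3T3 membranes bearing cloned human MT1 or MT2 (15–25 μg protein) incubated 30 min at 30 °C with [35S]GTPγS 0.3–0.5 nM, GDP 50 μM, NaCl 100 mM, MgCl2 3 mM. […] Maximal stimulation above basal was divided by that of 100 nM MLT in the same experiment. Run in triplicate.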

[2] = biological target: T1, Melatonin receptor type 1A; assay: biochemical
[3] = biological target: T2, Melatonin receptor type 1B (Homo sapiens) (UniProt P49286); assay: Intrinsic agonist activity at human MT2 receptor expressed in […] NIH/3T3 cell membranes assessed as induction of G protein activation incubated for 30 mins by [35S]GTPgammaS binding assay relative to melatonin; assay type: functional; in short: as §1
T2 sequence (whole entry): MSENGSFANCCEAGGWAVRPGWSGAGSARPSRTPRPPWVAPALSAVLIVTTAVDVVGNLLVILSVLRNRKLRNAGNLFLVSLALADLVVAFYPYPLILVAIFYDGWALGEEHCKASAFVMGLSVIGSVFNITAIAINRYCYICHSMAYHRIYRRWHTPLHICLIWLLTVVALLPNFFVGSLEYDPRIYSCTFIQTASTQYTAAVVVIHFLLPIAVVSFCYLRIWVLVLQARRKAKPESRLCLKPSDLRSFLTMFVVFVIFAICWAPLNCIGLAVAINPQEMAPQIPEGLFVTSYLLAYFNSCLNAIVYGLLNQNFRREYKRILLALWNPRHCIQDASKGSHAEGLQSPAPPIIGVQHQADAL

[4] = biological target: T3, Melatonin receptor type 1B (Homo sapiens, UniProt P49286); assay: biochemical
T3 sequence (P49286 whole entry): T2 sequence (whole entry)

[5] = biological target: T4, Fatty-acid amide hydrolase 1 (Rattus norvegicus, UniProt P97612); assay: Inhibition of FAAH1 in Wistar rat brain homogenates using [3H]anandamide as substrate incubated for 30 mins by liquid scintillation counting method
T4 sequence (P97612 whole entry): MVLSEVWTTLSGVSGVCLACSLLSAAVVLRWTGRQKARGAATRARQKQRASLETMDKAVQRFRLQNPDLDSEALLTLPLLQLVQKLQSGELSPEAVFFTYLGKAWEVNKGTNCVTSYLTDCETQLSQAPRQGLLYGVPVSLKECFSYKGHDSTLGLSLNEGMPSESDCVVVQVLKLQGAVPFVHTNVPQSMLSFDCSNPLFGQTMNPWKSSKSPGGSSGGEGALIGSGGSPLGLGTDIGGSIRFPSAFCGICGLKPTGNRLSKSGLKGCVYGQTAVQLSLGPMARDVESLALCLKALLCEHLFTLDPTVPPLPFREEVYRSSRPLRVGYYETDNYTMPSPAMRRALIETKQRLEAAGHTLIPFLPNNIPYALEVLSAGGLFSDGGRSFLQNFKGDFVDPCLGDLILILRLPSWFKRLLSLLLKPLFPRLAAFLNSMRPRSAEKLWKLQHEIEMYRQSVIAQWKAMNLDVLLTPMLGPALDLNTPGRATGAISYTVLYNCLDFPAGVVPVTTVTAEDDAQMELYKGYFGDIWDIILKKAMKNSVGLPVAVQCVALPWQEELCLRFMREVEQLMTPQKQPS
In short: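 Wistar rat brain homogenised in ice-cold Tris 50 mM pH 7.5 with 0.32 M sucrose, spun 1,000 × g 10 min at 4 °C; supernatant used. Homogenate (50 μg protein) incubated 30 min at 37 °C in Tris 50 mM pH 7.5, 0.05% fatty-acid-free BSA, 10 μM anandamide plus [3H]anandamide (20,000 cpm), varying compound concentrations, final DMSO 1%. Stopped with CHCl3/MeOH 1:1; aqueous [3H]ethanolamine counted. IC50 from at least two determinations.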

[6] = test system: Oryctolagus cuniculus; assay: Reduction in hypertonic saline solution-induced elevated intraocular pressure in New Zealand White rabbit at 1 mM dosed topically before hypertonic saline solution injection measured after 120 mins; assay type: functional, organism-based
In short: (§2)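 Male SPF New Zealand albino rabbits, 2–2.5 kg, four per compound. 0.05 mL of 1 mM solution in 0.9% NaCl, 0.1% DMSO, 0.1% EtOH was dropped into one eye, vehicle into the other, before intravitreal 0.1 mL 5% hypertonic saline. IOP was read by tonometry after oxybuprocaine 0.2% once the rise had stabilised at 30–40 mm Hg, then after treatment. Analysis by 2-way ANOVA with Bonferroni.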

[7] = test system: Oryctolagus cuniculus; assay: Reduction in hypertonic saline solution-induced elevated intraocular pressure in New Zealand White rabbit at 1 mM dosed topically before hypertonic saline solution injection measured after 60 mins; assay type: functional, organism-based; in short: as §2
[8] = test system: Oryctolagus cuniculus; assay: Reduction in hypertonic saline solution-induced elevated intraocular pressure in New Zealand White rabbit at 1 mM dosed topically before hypertonic saline solution injection measured after 240 mins; assay type: functional, organism-based; in short: as §2

T1 sequence (P48039 whole entry): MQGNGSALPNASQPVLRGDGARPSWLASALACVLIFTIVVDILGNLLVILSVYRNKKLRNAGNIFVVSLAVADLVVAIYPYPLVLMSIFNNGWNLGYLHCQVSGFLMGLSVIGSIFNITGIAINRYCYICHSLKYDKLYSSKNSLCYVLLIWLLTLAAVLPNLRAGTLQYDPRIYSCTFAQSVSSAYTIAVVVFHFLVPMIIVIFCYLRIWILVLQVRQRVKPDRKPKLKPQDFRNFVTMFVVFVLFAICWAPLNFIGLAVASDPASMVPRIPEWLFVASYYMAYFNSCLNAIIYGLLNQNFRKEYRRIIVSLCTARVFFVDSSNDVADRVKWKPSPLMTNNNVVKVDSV

SMILES	Intrinsic activity [1]	Ki [2] [nM]	Intrinsic activity [3]	Ki [4] [nM]	IC50 [5] [nM]	Activity [6]	Activity [7]	Activity [8]
CC(=O)NCCN(C)c1cccc(OCCCCOc2cccc(O)c2)c1	0.27	186	0.18	603				
CC(=O)NCCN(C)c1cccc(OCCCCNC(=O)Oc2cccc(-c3ccccc3)c2)c1	0.64	12.9	0.39	44.7	1.45			
CC(=O)NCCc1c[nH]c2ccc(OCCCCCCCCNC(=O)Oc3cccc(-c4ccccc4)c3)cc12	0.73	4.9	0.53	6.31	4	inactive	Active	inactive
COc1ccc2[nH]cc(CCNC(C)=O)c2c1						inactive	Active	
CC(=O)NCCN(C)c1cccc(OCCCCCCN)c1	0.34	447	0.08	398				
CC(=O)NCCc1c[nH]c2ccc(OCCCCCCNC(=O)Oc3cccc(-c4ccccc4)c3)cc12	0.73	6.03	1.02	4.57	2.38	inactive	Active	inactive
NC(=O)c1cccc(-c2cccc(OC(=O)NC3CCCCC3)c2)c1						inactive	Active	
CC(=O)NCCN(C)c1cccc(OCCCCCCNC(=O)Oc2cccc(-c3cccc(C(N)=O)c3)c2)c1	0.79	38.9	1.01	15.5	0.43	Active	inactive	
CC(=O)NCCc1c(Br)[nH]c2ccc(OCCCCCCNC(=O)Oc3cccc(-c4ccccc4)c3)cc12	0.73	0.776	0.97	1.7	0.85	Active		Active
CC(=O)NCCN(C)c1cccc(OCCCCCCOc2cccc(O)c2)c1	0.62	58.9	0.57	331				
CC(=O)NCCN(C)c1cccc(OCCCCCCNC(=O)Oc2cccc(-c3cccc(O)c3)c2)c1	0.89	29.5	0.94	26.9	0.36	Active	inactive	
CC(=O)NCCN(C)c1cccc(OCCCCCCCCNC(=O)Oc2cccc(-c3ccccc3)c2)c1	0.85	31.6	0.96	32.4	0.63	Active	inactive	
CC(=O)NCCN(C)c1cccc(OCCCCCCOc2cccc(OC(=O)NC3CCCCC3)c2)c1	0.71	27.5	0.71	295	197			
CC(=O)NCCN(C)c1cccc(OCCCCCCNC(=O)Oc2cccc(-c3ccccc3)c2)c1	0.7	21.4	0.75	33.1	1.34			
CC(=O)NCCN(C)c1cccc(OCCCCOc2cccc(OC(=O)NC3CCCCC3)c2)c1	0.07	34.7	0.05	53.7	184			
CC(=O)NCCN(C)c1cccc(OCCCCN)c1	0.32	3090	0.35	12900				
CCC(=O)NCCN(C)c1cccc(OCCCCCCNC(=O)Oc2cccc(-c3ccccc3)c2)c1	0.77	16.2	0.88	19.1	3.07			
